H69AR growth 86K: blocks growth of human H69AR lung tumor cells; AID 598; viability, % at 10 µM; H69AR lung tumor viability, ATP luminescence, 72 h; active compounds read low; actives 6% (n = 85,000);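 active means viability at or below 40%; inactive means viability above 40%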;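 further: multidrug resistant small cell line overexpressing MRP-1 efflux transporter; 100% = mean luminescence of untreated control wells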
HUVEC prolif 384: human endothelial cell proliferation inhibition; HUVEC proliferation, CellTiter-Glo luminescence, 72 h; active compounds read low; viability, % at 10 µM (by protocol); actives 1.1% (n = 86,000);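 active means viability at or below 30%; inactive means viability above 30%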;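 further: 100% = median luminescence of DMSO-only cell control wells on each plate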
HCT116 bCat-KO: beta-catenin-lacking colon tumor cell growth suppression | HCT116 beta-catenin knockout viability, CellTiter-Glo, 60 h; active compounds read low | viability, % at 10 µM | actives 1.5% (n = 140,000);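 active means viability at or under a set limit, the compound median less 4 SD, cut at about 6% in these data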;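 further: 0% = Hyamine 1622 control at 20 µM and 100% = untreated cell control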
HCT116 PTEN-null: suppresses growth of cells with PTEN deletion. HCT116 PTEN-null viability, CellTiter-Glo, 60 h; active compounds read low. viability, % at 10 µM. actives 1.2% (n = 140,000);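 active means viability at or below a set limit, 4 SD under the median of all tested compounds, cut at about 3.7% in these data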;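 further: PTEN knockout HCT116 line with beta catenin targeted HCT116 as companion control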
Lung fibro prol: blocks proliferation of human lung fibroblasts. LL 47 human lung fibroblast viability, ATP luminescence; active compounds read low. viability, % at 10 µM. actives 1.1% (n = 85,000);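 active means viability at or below 50% in the single dose screen; inactive means viability above 50%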;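 further: compound exposure lasted 72 h before the ATP readout; 100% = median luminescence of untreated cell-only wells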
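Material: human LL 47 lung fibroblast cells; quantity: 1,150 cells/well; medium: IMEM plus 15% FBS; doses: 0.1% DMSO in all compound wells; timing: overnight attachment after seeding, then 72 h compound exposure at 37 °C; detection: CellTiter-Glo luminescence; measure: % viability of median cell-only signal; controls: cell-only wells, no compound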
* hit, by the source's call; · = no result shown. Many of the other results were omitted from the sample, so hits are more common in it than they were.

SMILES	H69AR growth 86K	HUVEC prolif 384	HCT116 bCat-KO	HCT116 PTEN-null	Lung fibro prol
CCCCCn1c(SCC#N)nc2cc(C(=O)NC3CCCCC3)ccc2c1=O	53.4	67.1	·	·	47.7*
COc1ccccc1-n1c(N)c(C(=O)NCC2CCCO2)c2nc3ccccc3nc21 (stereo not drawn)	53.2	64.7	70.7	67.6	80.2
CCOc1cc(N2CCOCC2)c(OCC)cc1NC(=O)c1cc(-c2ccco2)nc2ccccc12	4.0*	14.9*	70.7	66.2	9.1*
CCCCn1c(SCC(=O)Nc2cc(C(F)(F)F)ccc2Cl)nnc1C(CC)N(C)C (stereo not drawn)	·	·	87.8	84.1	·
CCOC(=O)Cc1nnc2c(Nc3ccc(Cl)cc3)nc3nonc3n12	14.1*	38.1	32.7	26.4	70.6
CCCCOc1ccccc1C1CC(=O)NC2=C1C(=O)CCC2 (stereo not drawn)	27.8*	52.7	13.0	15.4	47.5*
O=C(/C=C/c1ccc2c(c1)OCO2)c1ccco1	·	·	18.5	20.1	·
Cc1ccc(S(=O)(=O)N2CCCC(C(=O)Nc3ccc(NC(=O)c4ccccn4)cc3)C2)cc1 (stereo not drawn)	20.6*	75.1	7.8	20.4	75.9
CCCCCc1nc2ccccc2c(=O)n1NC(=O)c1c(O)c2cccc3c2n(c1=O)CCC3	27.3*	102.3	·	·	92.3
CC(C)n1cc(/C=N/NC(=O)COc2cccc3cccnc23)c2ccccc21	·	·	89.4	86.9	·
c1ccc2c(CCNc3ncnc4nc[nH]c34)c[nH]c2c1	20.1*	65.1	47.2	38.2	83.5
Cc1nn(-c2ccccc2)c2[nH]c(=O)c(CNCc3ccc4c(c3)OCO4)cc12	92.1	91.1	82.4	89.2	87.8
CCOC(=O)c1c2c(n(C)c1COC)C(=O)C(=O)c1ccc(Br)cc1-2	1.5*	2.1*	·	·	2.2*
CCOC(=O)Cn1nc(-c2ccc(F)cc2)oc1=O	101.9	104.5	100.8	97.5	100.5
N#Cc1c(NC(=O)CSc2nnc(-c3ccccc3O)n2-c2ccccc2)sc2c1CCCC2	48.7	86.6	59.0	56.5	99.0
COc1ccc(-c2nc(N)nc(C)c2Oc2ccccc2Br)c(O)c1	23.2*	79.6	24.7	19.2	75.3
CCn1cc(C(=O)NCc2ccccc2)c(=O)c2cc(F)c(N3CCN(C(=O)c4ccco4)CC3)cc21	11.9*	63.0	58.1	44.1	92.9
Clc1ccc(-c2ccc(/C=N/Nc3cc(N4CCOCC4)nc(N4CCOCC4)n3)o2)cc1	29.5*	13.2*	42.5	39.2	73.7
Cc1ccc(N(CC(=O)N/N=C/c2cc(C)n(-c3ccccc3C)c2C)S(C)(=O)=O)cc1	·	·	74.9	82.7	·
Cc1ccc2nc(SCC(=O)Nc3ccccc3N3CCOCC3)c(C#N)cc2c1	23.8*	44.4	57.5	58.4	95.0
CCOc1ccc(C2C=C(c3ccc(C)cc3)Nc3ncnn32)cc1 (stereo not drawn)	78.7	89.8	96.5	84.0	90.9
COc1ccccc1CNC(=O)CSc1nc(N)c(C#N)c(-c2cccs2)c1C#N	57.3	86.8	80.7	85.4	94.1
Cc1ccc(N(C(=O)Cn2nnc(-c3ccccc3)n2)C(C(=O)NC2CCCCC2)c2ccccn2)cc1C (stereo not drawn)	·	·	91.8	80.6	·
CCC(C)N=Cc1c(NCc2ccco2)nc2c(C)cccn2c1=O (stereo not drawn)	69.5	78.2	89.0	79.1	94.4
COc1ccc(NC(=O)/C(Cl)=C(/Cl)S(=O)(=O)Cc2ccccc2)cn1	1.9*	124.9	4.5*	3.0*	4.7*
SMILES	H69AR growth 86K	HUVEC prolif 384	HCT116 bCat-KO	HCT116 PTEN-null	Lung fibro prol
COc1ccc(Cl)cc1NC(=S)NCc1ccco1	94.8	95.9	86.5	82.9	92.9
Nc1ccc(Nc2nc(-c3ccncc3)cs2)cc1	36.9*	70.7	52.2	45.1	75.0
CCN(CC)c1ccc(NC(=O)c2c(OC)cccc2OC)c(C)c1	92.4	88.8	93.9	92.8	94.3
O=C(NC1(C(F)(F)F)Oc2ccccc2O1)N1CCCC1	27.9*	65.4	69.7	75.2	81.5
Cn1cnc2c(sc3nc(N4CCOCC4)c4c(c32)CC(C)(C)OC4)c1=O	59.5	90.1	·	·	90.2
Cn1c2ccccc2c(=O)c2c(=O)n(C3CCCCCC3)c(C3CCCCC3)nc21	·	·	5.2*	2.5*	·
FC(F)(F)c1ccc(N=Cc2sc(N3CCOCC3)nc2-c2ccccc2)cc1	·	·	87.7	87.2	·
O=C(CCC1N=C2c3ccccc3N=C(SCc3ccc(Cl)cc3)N2C1=O)NCc1ccco1 (stereo not drawn)	73.8	76.0	75.0	68.8	101.6
C=CCn1c(SCC(=O)Nc2sccc2C(N)=O)nc2ccccc2c1=O	31.3*	58.7	75.5	76.4	87.6
CCN(CC)CCn1c(=N)n(CCO)c2ccccc21	91.5	105.4	97.5	103.1	99.8
CCc1nc(SCCO)c2oc3ccccc3c2n1	90.4	88.8	97.0	86.6	91.4
Cc1nn(-c2nc3ccccc3s2)c(N)c1Sc1ccc(F)cc1	9.7*	59.4	32.3	15.3	17.8*
CCCCC(=O)Nc1cccc(NC(=S)NC(C)=O)c1	·	·	96.0	93.3	·
COc1cc2nc(CN(C)Cc3nc4ccccc4c(=O)[nH]3)[nH]c(=O)c2cc1OC	·	·	103.1	91.2	·
CC(=O)c1ccn(S(=O)(=O)c2ccccc2)c1	·	·	91.1	84.3	·
COc1ccc2c(c1)c(=O)oc1cc3occ(C(C)(C)C)c3cc12	12.8*	40.2	94.9	87.4	58.5
O=C(Nc1ccc2oc(-c3ccccc3)nc2c1)c1ccncc1	94.9	114.9	77.7	82.0	100.7
COc1ccc2nc(NC(=O)c3ccoc3C)sc2c1	22.8*	46.1	15.6	20.4	53.3
Cc1ccc(-c2nn(-c3ccccc3)c3[nH]c(=O)c(CNCCN(C)C)cc23)cc1	17.2*	42.7	·	·	74.1
O=C(CSc1cccc(C(F)(F)F)c1)Nc1ccc(Cl)cc1Cl	·	·	75.5	78.0	·
CCOC(=O)c1ccc(NC(=O)C2CCN(S(=O)(=O)CC)CC2)cc1	70.1	87.5	108.2	105.0	96.5
Nc1ccc(N2CCCCCC2)cc1	2.1*	97.8	7.1	12.9	95.7
CCN(CC)S(=O)(=O)c1ccc(N2C(=O)CC2(/C=C/c2ccccc2)C(=O)NC2CCCC2)cc1 (stereo not drawn)	·	·	80.8	72.6	·
COc1ccc(C2(CNC(=O)c3ccc(OCC(C)C)cc3)CCOCC2)cc1	·	·	81.1	74.7	·
O=C(c1ccco1)N1CCN(c2ncnc3c2[nH]c2ccc(Br)cc23)CC1	38.2*	66.6	49.1	50.6	81.2
CCn1c(NC(=S)Nc2ccccc2)nc2ccccc21	·	·	87.4	81.3	·

Compound activity: PubChem BioAssay, SRMLSC
